Results on six compounds are retold here after ChEMBL document CHEMBL1131385, “Does the anti-hepatitis B virus activity of (+)-5'-noraristeromycin exist in its 4'-epimer and 4'-deoxygenated derivatives?” (J Med Chem, 1998).

For assay [1], the system named is Hepatoblastoma cell line. Nature of the assay: Cytotoxic concentration against Hepatitis B virus in human hepatoblastoma cell line. The format is functional.
Assay [2] concerns Hepatoblastoma cell line. Nature of the assay: (§1) Effective concentration against Hepatitis B virus in human hepatoblastoma cell line. The format is functional, cell-based. Put shortly:
(§2)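 Confluent cultures of the human hepatoblastoma line 2.2.15, which chronically produces HBV, were used to measure inhibition of HBV replication. Cells got nine consecutive daily doses of agent, with the medium removed each day.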

Assay [3] has as its system Hepatoblastoma cell line. Described as §1. It counts as functional. The method in brief: as §2
The nature of assay [4]: Selectivity index was evaluated [Selectivity = (CC50 / EC50) against Hepatitis B virus in human hepatoblastoma cell line]. The format is functional.

The compound `Nc1ncnc2c1ncn2[C@H]1C[C@@H](O)[C@H](O)[C@@H]1O` displayed a half-maximal cytotoxic concentration (CC50) in assay [1] of 1880 µM. In assay [2], this compound yielded a half-maximal effective concentration (EC50) greater than 10 µM. Also, the concentration for an effect of 90% (EC90) in assay [3] is greater than 10 µM.

Compound `Nc1ncnc2c1ncn2[C@H]1C=C[C@H](O)[C@@H]1O` displayed a 50% cytotoxic concentration (CC50) in assay [1] of 325 µM. The compound also gave an EC50 in assay [2] of 0.145 µM. In addition, the EC90 in assay [3] was 1.4 µM. For the same compound, the SI in assay [4] is on record as 232.

Regarding `Nc1ncnc2c1ncn2[C@@H]1CC[C@@H](O)[C@H]1O`, the CC50 in assay [1] turned out to be 93 µM. Further, the concentration giving a half-maximal response (EC50) in assay [2] came out at 0.12 µM. Also, the EC90 in assay [3] is 0.978 µM. This compound gave an SI in assay [4] of 95.

In assay [1], `COC1CC(n2cnc3c(N)ncnc32)C(O)C1O` (configuration not stated) came in with a 50% cytotoxic concentration (CC50) greater than 1000 µM. In addition, the EC50 in assay [2] is greater than 10 µM. In assay [3], the concentration for an effect of 90% (EC90) is greater than 10 µM.

For the compound `Nc1ccn([C@@H]2CS[C@H](CO)O2)c(=O)n1` [LAMIVUDINE], in assay [1], the CC50 is 1880 µM. This compound registered an EC50 in assay [2] of 0.07 µM. The same compound returned a 90% effect concentration (EC90) in assay [3] of 0.209 µM. For the same compound, in assay [4], the SI worked out at 9014.

Take `Nc1ncnc2c1ncn2[C@@H]1C[C@H](O)[C@@H](O)[C@H]1O` [NORARISTEROMYCIN]: the 50% cytotoxic concentration (CC50) in assay [1] is 446 µM. The same compound returned an EC50 in assay [2] of 1.4 µM. Besides, in assay [3], the EC90 amounted to 9.6 µM. This compound displayed an SI in assay [4] of 46.

As a reminder, the CC50 is the concentration giving 50% cytotoxicity. A high value points to better tolerance by the cells. What is called EC50 is the concentration needed to bring the measured effect to its halfway point. Low readings indicate a more potent agent, high ones a less potent agent. Broadly, the EC90 is the point of the concentration-response curve where the effect stands at 90%.
